Screening data: PubChem BioAssay, several laboratories
Rows were chosen to be rich in hits. Some 2% of all compounds tested hit in one or more screens of this group.
PvdQ inh: P. aeruginosa PvdQ acylase inhibitors, primary screen, biochemical, fluorescence, plate reader and imaging, single point | purified PvdQ acylase | inhibition, % at 10 µM | 340,000 compounds, 0.063% hits; in the data active means inhibition above about 30%, passing the limit was not always enough
VIM-2 inh: VIM-2 metallo-beta-lactamase inhibitors, primary screen, biochemical, epi-absorbance readout, Pseudomonas aeruginosa enzyme. inhibition, % at 5.6 µM. AID 1527, 2009. purified VIM-2, nitrocefin hydrolysis, epi-absorbance fluorescence. 290,000 compounds, 0.89% hits;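 active means inhibition above the mean of all tested compounds plus 3 SD, cutoff set per screening run, cut at about 7.5% in these data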;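 further: red hydrolysis product quenches plate fluorescence so inhibitors raise well fluorescence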
beta cell repl: inducers of MIN6 beta-cell proliferation, primary screen, ATP luminescence, uHTS. MIN6 cells proliferation, ATPlite luminescence, 48 h; cells starved in 0.2% serum; 100% = growth in 10% serum. proliferation, % at 10 µM. 330,000 compounds, 0.29% hits. AID 2380, 2010;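 active means compounds whose signal lies at least 3.5 SD above the mean of all wells on their plate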
IMP-1 inh: IMP-1 metallo-beta-lactamase inhibitors, primary screen, biochemical, epi-absorbance readout, Pseudomonas aeruginosa enzyme | metallo-beta-lactamase IMP-1 (Pseudomonas aeruginosa) | purified IMP-1, nitrocefin hydrolysis, epi-absorbance fluorescence | inhibition, % at 5.6 µM | 290,000 compounds, 0.45% hits;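 active means inhibition above the mean plus 3 SD of all compounds in the same screening run, cut at about 4.5% in these data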
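System: purified recombinant IMP-1 beta-lactamase. Medium: Zinc- and detergent-supplemented HEPES buffer, pH 7.1. Compound: one 5.6 µM dose […]. Schedule: 15 min preincubation plus 25 min reaction at 25 °C. Technique: Epi-absorbance fluorescence, 480 nm excitation, 530 nm emission.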
ATG4B inhibitor: ATG4B protease inhibitors, primary screen, biochemical, fluorescence, uHTS | ATG4B cleavage of LC3-PLA2, NBD-HPC fluorescence, 1 h | AID 504462, 2011 | 340,000 compounds, 0.51% hits | inhibition, % at 8.33 µM | Cysteine protease ATG4B (Homo sapiens), Q9Y4P1; in the data active means inhibition above about 40%
HKDC1 inh: HKDC1 hexokinase inhibitors, primary screen, biochemical, fluorescence, uHTS. inhibition, % at 20 µM. 340,000 compounds, 0.16% hits. recombinant HKDC1, G6PDH/diaphorase resazurin coupled fluorescence;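 active means inhibition above about 35% when tested at 20 µM, limit read from the data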
Target sequence (Q2TB90 whole entry, looked up): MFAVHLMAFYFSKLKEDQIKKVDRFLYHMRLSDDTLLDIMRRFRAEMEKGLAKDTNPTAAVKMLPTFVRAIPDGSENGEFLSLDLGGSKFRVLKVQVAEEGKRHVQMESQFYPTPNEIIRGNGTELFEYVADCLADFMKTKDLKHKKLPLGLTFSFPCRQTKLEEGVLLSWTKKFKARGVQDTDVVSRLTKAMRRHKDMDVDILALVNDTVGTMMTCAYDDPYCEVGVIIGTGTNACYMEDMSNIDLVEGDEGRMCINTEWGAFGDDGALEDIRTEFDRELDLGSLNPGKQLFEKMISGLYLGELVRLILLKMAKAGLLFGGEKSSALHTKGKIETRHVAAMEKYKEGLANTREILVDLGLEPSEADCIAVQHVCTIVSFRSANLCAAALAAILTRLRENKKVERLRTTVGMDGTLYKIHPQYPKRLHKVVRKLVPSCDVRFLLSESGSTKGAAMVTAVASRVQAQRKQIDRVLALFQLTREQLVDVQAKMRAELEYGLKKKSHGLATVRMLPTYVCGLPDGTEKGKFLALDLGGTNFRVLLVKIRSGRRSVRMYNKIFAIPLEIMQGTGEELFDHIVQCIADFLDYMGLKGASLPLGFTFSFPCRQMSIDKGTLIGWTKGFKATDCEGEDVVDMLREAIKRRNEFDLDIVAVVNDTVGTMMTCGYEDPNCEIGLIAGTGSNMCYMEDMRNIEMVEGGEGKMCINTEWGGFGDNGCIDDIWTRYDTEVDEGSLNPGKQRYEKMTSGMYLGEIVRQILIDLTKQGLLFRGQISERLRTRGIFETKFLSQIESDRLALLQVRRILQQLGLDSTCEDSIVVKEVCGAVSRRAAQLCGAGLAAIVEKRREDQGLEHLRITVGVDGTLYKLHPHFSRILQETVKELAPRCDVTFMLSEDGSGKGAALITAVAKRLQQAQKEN
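Material: recombinant HKDC1 hexokinase; Amount: HKDC1 at 5 µg/mL; Medium: Tris pH 8.0 buffer with MgCl2, Tween-20, BSA, BME; Schedule: 90 min reaction incubation at room temperature, dark; Technique: coupled resazurin fluorescence, excitation 525 nm, emission 613 nm.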
VIM-2 confirm: P. aeruginosa VIM-2 enzyme inhibition – biochemical, epi-absorbance, HTS, confirmation; shares compounds with IMP-1 inh; purified VIM-2 enzyme, nitrocefin absorbance; inhibition, % at 5.6 µM; 200 compounds, 73% hits; in the data active means inhibition above about 8%
TEM-1 inh 2: Serine beta-lactamase TEM-1 inhibition, biochemical epi-absorbance counter-screen for IMP-1/VIM-2 inhibitor program; inhibition, % at 5.6 µM; 200 compounds, 50% hits; shares compounds with IMP-1 inh; TEM-1 beta-lactamase, nitrocefin absorbance inhibition; in the data active means inhibition above about 0.66%
IMP-1 inh conf: IMP-1 metallo-beta-lactamase inhibitors, confirmation, biochemical, epi-absorbance, hits shared with VIM-2 screen; purified IMP-1 enzyme, absorbance substrate hydrolysis; AID 2189, 2009; 200 compounds, 60% hits; inhibition, % at 5.6 µM; shares compounds with IMP-1 inh; in the data active means inhibition above about 4.9%
Numbers stand for hits; n = inactive; x = no result given.

SMILES	PvdQ inh	VIM-2 inh	beta cell repl	IMP-1 inh	ATG4B inhibitor	HKDC1 inh	VIM-2 confirm	TEM-1 inh 2	IMP-1 inh conf
CC(=O)c1ccc(NC(=S)NC(C)CCc2ccccc2)cc1 (stereo not drawn)	n	n	n	n	n	n	x	x	x
N=C1/C(=C\c2coc3ccc(O)cc3c2=O)C(=O)N=C2SC=CN12	n	9.9	n	11	n	n	17	8.0	14
CC1CC(C)CN(S(=O)(=O)c2ccc3c(c2)CC(C)N3C(=O)C2CC2)C1 (stereo not drawn)	n	n	n	n	n	n	x	x	x
CCCCNC(=O)c1cn(CC)c2cc(N3CCN(C)CC3)c(F)cc2c1=O	x	n	n	n	n	n	x	x	x
COc1ccc(C(CNC(=O)c2cc(F)c(F)c(F)c2F)N2CCOCC2)cc1 (stereo not drawn)	n	n	n	n	n	n	x	x	x
N#CC(C#N)=C1C=C2C=C(N3CCCCCC3)CCC2CC1 (stereo not drawn)	n	37.6	x	38.1	n	n	64.0	92.2	57.7
COc1ccc(S(=O)(=O)Nc2ccccc2)cc1	n	x	n	x	n	n	x	x	x
COc1cc(C(=O)NCC(=O)NNC(=O)CN(C)S(=O)(=O)c2ccc(Cl)cc2)cc(OC)c1OC	n	x	n	x	n	n	x	x	x
CCN1CCN(C2=CC3=CC(=C(C#N)C#N)CCC3CC2)CC1 (stereo not drawn)	n	54.7	x	71.8	n	n	62.0	66.9	57.5
O=C1C2C(c3ccccc3)C=CC(c3ccccc3)C2C(=O)N1c1ccccn1 (stereo not drawn)	n	26.1	n	74.8	n	n	11.6	n	36.6
CSC1=NSC2=NC(=O)/C(=C\c3coc4ccccc4c3=O)C(=N)N12	n	n	x	n	n	n	x	x	x
CN(C)c1ccc(/C=C(\C#N)C(=O)c2ccccc2)cc1	n	n	x	6.2	n	n	13	13	11
Cn1cc(/C=C/c2cc[n+](C)cc2)c2cc(F)ccc21	n	11.4	x	5.7	n	n	13.9	4.7	7.5
N#Cc1cnc(NN)nc1	n	n	n	n	n	n	x	x	x
C#CCSc1n[nH]c(=O)n1-c1cccc(C(F)(F)F)c1	n	n	n	n	n	n	x	x	x
O=C1c2cccc3c(O)ccc(c23)C(=O)N1c1ccc(Cl)cc1	n	30	n	22	n	n	22	29	18
CCOC(=O)N1C(=O)c2cc(OC)ccc2S1(=O)=O	n	9.4	n	38	n	n	n	1.5	5.3
CC(=O)OCCn1c2nc(=O)[nH]c(=O)c-2nc2cc(C)c(C)cc21	n	33	n	10	n	n	43	112	37
Cc1ccc(S(=O)(=O)N(C)CC(=O)Nc2nc3ccccc3s2)cc1	n	n	n	n	n	n	x	x	x
Cc1ccc(/C=N/n2c(-c3ccccc3)n[nH]c2=S)cc1	n	n	n	n	n	n	x	x	x
NC(=O)c1ncn([C@@H]2O[C@H](CNCc3cnc(N4CCOCC4)nc3)[C@@H](O)[C@H]2O)n1	n	x	x	x	n	n	x	x	x
Cc1cc(NCCCN2CCOCC2)n2ncc(-c3ccc(Cl)cc3)c2n1	n	n	n	n	n	n	x	x	x
CN(/N=C/c1ccc(-c2ccc([N+](=O)[O-])cc2)o1)c1ccccc1	n	26	n	30	n	n	17	27	16
